PMC3889329 (Diabetes Therapy, 2013)

Columns and labels:
[1] = system: patients with type 2 diabetes mellitus; test: Safety and tolerability; format: in vivo, human; conditions: for Diarrhea / Headache / Hypoglycemia / Patients with any AE / Pruritus: N = 9
Method in brief: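 This was a double-blind, multiple rising dose trial with patients randomized 3:1 to active or placebo per dose group. Oral dosing was once daily: a single dose on day 1, then days 3–9. Adverse events were recorded, and relatedness was investigator-defined. Hypoglycemia was defined as blood glucose <3.5 mmol/L. An end-of-study examination was done on days 15–21. Analysis was descriptive, randomized set (n = 48).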

[2] = system: patients with type 2 diabetes mellitus; test: Weighted mean daily glucose; format: in vivo, human; conditions: for Mean MDG, mean (least squares) change from baseline to day 8: baseline day −2
Method in brief: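 Eight-point weighted mean daily glucose was calculated as the 24 h glucose AUEC0–24 divided by 24 h. It was measured under standardized meals without OGTT on day −2 (baseline) and day 8, after multiple once-daily oral doses. Change from baseline is given as least squares means. Analysis used the treated set.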

Structure (SMILES): OC[C@H]1O[C@@H](c2ccc(Cl)c(Cc3ccc(O[C@H]4CCOC4)cc3)c2)[C@H](O)[C@@H](O)[C@@H]1O [Empagliflozin]
- Diarrhea ([1]; 2.5 mg qd): 2 (22.2) n (%)
- Headache ([1]; 2.5 mg qd): 0 n (%)
- Hypoglycemia ([1]; 2.5 mg qd): 0 n (%)
- Patients with any AE ([1]; 2.5 mg qd): 6 (66.7) n (%)
- Pruritus ([1]; 2.5 mg qd): 1 (11.1) n (%)
- Diarrhea ([1]; 10 mg qd): 0 n (%)
- Headache ([1]; 10 mg qd): 1 (11.1) n (%)
- Hypoglycemia ([1]; 10 mg qd): 2 (22.2) n (%)
- Patients with any AE ([1]; 10 mg qd): 5 (55.6) n (%)
- Pruritus ([1]; 10 mg qd): 0 n (%)
- Diarrhea ([1]; 25 mg qd): 0 n (%)
- Headache ([1]; 25 mg qd): 2 (22.2) n (%)
- Hypoglycemia ([1]; 25 mg qd): 1 (11.1) n (%)
- Patients with any AE ([1]; 25 mg qd): 5 (55.6) n (%)
- Pruritus ([1]; 25 mg qd): 1 (11.1) n (%)
- Diarrhea ([1]; 100 mg qd): 0 n (%)
- Headache ([1]; 100 mg qd): 0 n (%)
- Hypoglycemia ([1]; 100 mg qd): 0 n (%)
- Patients with any AE ([1]; 100 mg qd): 3 (33.3) n (%)
- Pruritus ([1]; 100 mg qd): 0 n (%)
- Frequency of AEs ([1]; all patients receiving empagliflozin): 52.8%
- Patients with hypoglycemic events (blood glucose <3.5 mmol/L) ([1]; all within 5 h of OGTT administration, moderate intensity): Three
- Patients with AE leading to discontinuation of study treatment ([1]; cellulitis, moderate intensity, not believed related to study medication): 1 patient
- Tolerability ([1]; multiple once-daily oral doses 2.5–100 mg): well tolerated
- Fatalities or serious AEs ([1]; treatment period): no fatalities or serious AEs
- Urinary tract or genital tract infections ([1]; treatment period): No urinary tract or genital tract infections were reported
- Mean MDG (SD), Day 8 ([2]; 2.5 mg qd, without OGTT): 134 (42.7) mg/dL
- Mean MDG change from baseline to day 8, difference to placebo ([2]; 2.5 mg qd, without OGTT): −15.5, p < 0.05 mg/dL
- Mean MDG, mean (least squares) change from baseline to day 8 ([2]; 2.5 mg qd, without OGTT): -29.0 mg/dL
- Mean MDG (SD), Day 8 ([2]; 10 mg qd, n = 8, without OGTT): 124 (18.9) mg/dL
- Mean MDG change from baseline to day 8, difference to placebo ([2]; 10 mg qd, without OGTT): −23.5, p < 0.01 mg/dL
- Mean MDG, mean (least squares) change from baseline to day 8 ([2]; 10 mg qd, without OGTT): -37.0 mg/dL
- Mean MDG (SD), Day 8 ([2]; 25 mg qd, without OGTT): 133 (36.2) mg/dL
- Mean MDG change from baseline to day 8, difference to placebo ([2]; 25 mg qd, without OGTT): −15.0, p = 0.052 mg/dL
- Mean MDG, mean (least squares) change from baseline to day 8 ([2]; 25 mg qd, without OGTT): -28.5 mg/dL
- Mean MDG (SD), Day 8 ([2]; 100 mg qd, without OGTT): 154 (17.9) mg/dL
- Mean MDG change from baseline to day 8, difference to placebo ([2]; 100 mg qd, without OGTT): −10.6, p = 0.168 mg/dL
- Mean MDG, mean (least squares) change from baseline to day 8 ([2]; 100 mg qd, without OGTT): -24.1 mg/dL
